Data as given in ChEMBL document CHEMBL1649110, “Pharmacodynamics of minocycline against Staphylococcus aureus in an in vitro pharmacokinetic model” (Antimicrob Agents Chemother, 2008).
Values after ≈ are worked out from the molar mass of the structure shown. Active and inactive are the calls of the source. The rule behind the calls is not given here.

Columns and labels:
Staphylococcus aureus [1] = experiment: Antibacterial activity against methicillin-resistant Staphylococcus aureus SMH 32985 infected in in vitro hollow-fiber model assessed as log reduction in viable bacterial count at 100 mg administered every 12 hrs measured after 24 hrs; type: functional
Procedure, shortened: (§1)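 Hollow-fiber model at 37°C, 25% Mueller-Hinton broth, 10^6 CFU/ml inoculum in the peripheral compartment. […] Viable counts on nutrient agar (detection limit 2.0 x 10^2 CFU/ml). Read-out is log change in count at 24 h versus start. Triplicate.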

Staphylococcus aureus [2] = experiment: Antibacterial activity against Staphylococcus aureus SMH 31236 after 24 hrs by Etest; type: functional; conditions: SMH 31236, 24 h
[3] = Cmax in simulated human serum in in vitro hollow-fiber PK model at 100 mg administered every 12 hrs; type: ADME, organism-based; parameters: dose 100 mg; conditions: in vitro hollow-fiber PK model simulating human serum
Procedure, shortened: (§2)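 Samples were taken at 0, 1, 2, 3, 4, 5, 6, 12 and 24 h. Concentrations were measured by bioassay on Penassay seed agar with Bacillus subtilis as indicator. Triplicate runs.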

Staphylococcus aureus [4] = experiment: Ratio of AUC to MIC in methicillin-resistant Staphylococcus aureus infected in in vitro hollow-fiber PK model at 100 mg after 8 hrs; type: functional
Staphylococcus aureus [5] = experiment: Ratio of AUC to MIC in methicillin-resistant Staphylococcus aureus infected in in vitro hollow-fiber PK model at 100 mg after 24 hrs; type: functional
Staphylococcus aureus [6] = experiment: Antibacterial activity against methicillin-resistant Staphylococcus aureus SMH 32985 infected in in vitro hollow-fiber model assessed as log reduction in viable bacterial count at 100 mg after 12 hrs; type: functional
Staphylococcus aureus [7] = experiment: Antibacterial activity against methicillin-resistant Staphylococcus aureus SMH 32985 after 24 hrs by Etest; type: functional; conditions: SMH 32985, 24 h
[8] = Half life in simulated human serum in in vitro hollow-fiber PK model at 100 mg administered every 12 hrs; type: ADME, cell-free; conditions: in vitro hollow-fiber PK model simulating human serum; procedure, shortened: as §2
Staphylococcus aureus [9] = experiment: AUBKC (24 hrs) in methicillin-resistant Staphylococcus aureus SMH 32024 infected in in vitro hollow-fiber PK model at 100 mg administered every 12 hrs; type: functional
Procedure, shortened: (§3)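 Peripheral compartment inoculated to 10^6 CFU/ml. Samples at 0–24 h were spiral-plated on nutrient agar (detection limit 2.0 x 10^2 CFU/ml). Area under the bacterial kill curve was taken over 0–24 h. Triplicate runs.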

Staphylococcus aureus [10] = experiment: Bactericidal activity against Staphylococcus aureus assessed as log reduction in bacterial count; type: functional
Staphylococcus aureus [11] = experiment: Antibacterial activity against Staphylococcus aureus SMH 31236 infected in in vitro hollow-fiber model assessed as log reduction in viable bacterial count at 100 mg administered every 12 hrs measured after 24 hrs; type: functional
Procedure, shortened: (§4)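 Hollow-fiber model at 37°C in 25% Mueller-Hinton broth with a peripheral-compartment inoculum of 10^6 CFU/ml. […] Samples were taken at 0–24 h and counted on nutrient agar (detection limit 2.0 x 10^2 CFU/ml). Run in triplicate.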

Staphylococcus aureus [12] = experiment: AUBKC (24 hrs) in […] Staphylococcus aureus SMH 26910 infected in in vitro hollow-fiber PK model at 100 mg administered every 12 hrs; type: functional; procedure, shortened: as §3
Staphylococcus aureus [13] = experiment: Antibacterial activity against Staphylococcus aureus SMH 31236 infected in in vitro hollow-fiber model assessed as log reduction in viable bacterial count at 100 mg after 12 hrs; type: functional; procedure, shortened: as §4
[14] = Tmax in simulated human serum in in vitro hollow-fiber PK model at 100 mg administered every 12 hrs; type: ADME, cell-free; conditions: in vitro hollow-fiber PK model simulating human serum; procedure, shortened: as §2
Staphylococcus aureus [15] = experiment: AUBKC (24 hrs) in methicillin-resistant Staphylococcus aureus SMH 31236 infected in in vitro hollow-fiber PK model at 100 mg administered every 12 hrs; type: functional; procedure, shortened: as §3
Staphylococcus aureus [16] = experiment: Bactericidal activity against methicillin-resistant Staphylococcus aureus infected in rabbit at 6 mg/kg of body weight administered every 8 hrs measured after 72 hrs; type: functional
Staphylococcus aureus [17] = experiment: Antibacterial activity against Staphylococcus aureus SMH 26910 infected in in vitro hollow-fiber model assessed as log reduction in viable bacterial count at 100 mg administered every 12 hrs measured after 24 hrs; type: functional; procedure, shortened: as §4
Staphylococcus aureus [18] = experiment: Ratio of AUC to MIC in methicillin-resistant Staphylococcus aureus infected in in vitro hollow-fiber PK model at 100 mg administered every 12 hrs; type: functional
Staphylococcus aureus [19] = experiment: Bactericidal activity against Staphylococcus aureus assessed as reduction log reduction in viable bacterial count at 0.5 to 1 times MIC; type: functional
Staphylococcus aureus [20] = experiment: Antibacterial activity against Staphylococcus aureus SMH 26910 after 24 hrs by Etest; type: functional; conditions: SMH 26910, 24 h
Staphylococcus aureus [21] = experiment: Antibacterial activity against methicillin-resistant Staphylococcus aureus SMH 32024 infected in in vitro hollow-fiber model assessed as log reduction in viable bacterial count at 100 mg administered every 12 hrs measured after 24 hrs; type: functional; procedure, shortened: as §1
Staphylococcus aureus [22] = experiment: Antibacterial activity against methicillin-resistant Staphylococcus aureus SMH 32024 infected in in vitro hollow-fiber model assessed as log reduction in viable bacterial count at 100 mg after 12 hrs; type: functional
[23] = T>MIC in Staphylococcus aureus infected rabbit; type: functional
Staphylococcus aureus [24] = experiment: Ratio of AUC to MIC in methicillin-resistant Staphylococcus aureus infected in in vitro hollow-fiber PK model at 100 mg after 12 hrs; type: functional
Staphylococcus aureus [25] = experiment: AUBKC (24 hrs) in methicillin-resistant Staphylococcus aureus SMH 32985 infected in in vitro hollow-fiber PK model at 100 mg administered every 12 hrs; type: functional; procedure, shortened: as §3
Staphylococcus aureus [26] = experiment: Antibacterial activity against Staphylococcus aureus SMH 26910 infected in in vitro hollow-fiber model assessed as log reduction in viable bacterial count at 100 mg after 12 hrs; type: functional; procedure, shortened: as §4
[27] = Half life in human serum; type: ADME, cell-free
Staphylococcus aureus [28] = experiment: Antibacterial activity against methicillin-resistant Staphylococcus aureus SMH 32024 after 24 hrs by Etest; type: functional; conditions: SMH 32024, 24 h
Staphylococcus aureus [29] = experiment: Bactericidal activity against Staphylococcus aureus infected in in vitro hollow-fiber PK model at 400 mg administered every 24 hrs; type: functional, organism-based
Staphylococcus aureus [30] = experiment: Bactericidal activity against Staphylococcus aureus infected in in vitro hollow-fiber PK model at 200 mg administered every 24 hrs; type: functional, organism-based
Staphylococcus aureus [31] = experiment: Bactericidal activity against Staphylococcus aureus infected in in vitro hollow-fiber PK model at 100 mg administered every 12 hrs; type: functional, organism-based
Staphylococcus aureus [32] = experiment: Bactericidal activity against Staphylococcus aureus infected in in vitro hollow-fiber PK model at 200 mg administered every 12 hrs; type: functional, organism-based
Staphylococcus aureus [33] = experiment: Bactericidal activity against Staphylococcus aureus assessed as viable bacterial count at 2 times MIC; type: functional
Staphylococcus aureus [34] = experiment: Bactericidal activity against Staphylococcus aureus assessed as viable bacterial count at 4 times MIC; type: functional
Staphylococcus aureus [35] = experiment: Antibacterial activity against Staphylococcus aureus in murine thigh infection model; type: functional; conditions: Thigh muscle
[36] = T>MIC in Staphylococcus aureus infected neutropenic mouse thigh infection model; type: functional, Thigh muscle
Staphylococcus aureus [37] = experiment: Bactericidal activity against methicillin-resistant Staphylococcus aureus infected in rabbit at 50 mg/kg of body weight administered every 8 hrs measured after 72 hrs; type: functional
[38] = Cmax in simulated human serum in in vitro hollow-fiber PK model at 1 g administered every 12 hrs by fluorescence polarization immunoassay method; type: ADME, organism-based; parameters: dose 1 g; conditions: in vitro hollow-fiber PK model simulating human serum
Procedure, shortened: (§5)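 Free vancomycin 1 g q12h simulated in a hollow-fiber model at 37°C with 25% Mueller-Hinton broth. […] Dosed into the dosing chamber at 0 and 12 h. Samples were taken at 0, 1, 2, 3, 4, 5, 6, 12 and 24 h, and concentrations measured by fluorescence polarization immunoassay. Triplicate experiments.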

[39] = Tmax in simulated human serum in in vitro hollow-fiber PK model at 1 g administered every 12 hrs; type: ADME, cell-free; conditions: in vitro hollow-fiber PK model simulating human serum; procedure, shortened: as §5
[40] = Half life in simulated human serum in in vitro hollow-fiber PK model at 1 g administered every 12 hrs; type: ADME, cell-free; conditions: in vitro hollow-fiber PK model simulating human serum; procedure, shortened: as §5
[41] = Tmax in simulated human serum in in vitro hollow-fiber PK model at 600 mg administered every 24 hrs; type: ADME, cell-free; conditions: in vitro hollow-fiber PK model simulating human serum
[42] = Cmax in simulated human serum in in vitro hollow-fiber PK model at 600 mg administered every 24 hrs by HPLC; type: ADME, organism-based; parameters: dose 600 mg; conditions: in vitro hollow-fiber PK model simulating human serum

CN(C)c1ccc(O)c2c1C[C@H]1C[C@H]3[C@H](N(C)C)C(O)=C(C(N)=O)C(=O)[C@@]3(O)C(O)=C1C2=O [MINOCYCLINE]
FC (Staphylococcus aureus [1]): 0.8 | MIC (Staphylococcus aureus [2]): 0.75 µg/mL (≈ 1.64 µM) | Cmax [3]: 600 ng/mL | RatioAUC/MIC (Staphylococcus aureus [4]): 1.7 | RatioAUC/MIC (Staphylococcus aureus [5]): 1.6 | FC (Staphylococcus aureus [6]): 0.5 | MIC (Staphylococcus aureus [7]): 0.04 µg/mL (≈ 0.0874 µM) | half-life [8]: 12 h | fold change (FC) (Staphylococcus aureus [9]): 77.2 | Log reduction in bacterial count (Staphylococcus aureus [10]): 1.5 | FC (Staphylococcus aureus [11]): 0.1 | fold change (FC) (Staphylococcus aureus [12]): 77.6 | FC (Staphylococcus aureus [13]): 1.6 | Tmax [14]: 2.3 h | fold change (FC) (Staphylococcus aureus [15]): 98.4 | log10 CFU/g (Staphylococcus aureus [16]): 5.3 log10 CFU/g | FC (Staphylococcus aureus [17]): 1.4 | RatioAUC/MIC (Staphylococcus aureus [18]): 200 | FC (Staphylococcus aureus [19]): 1.5 | MIC (Staphylococcus aureus [20]): 0.06 µg/mL (≈ 0.131 µM) | FC (Staphylococcus aureus [21]): 0.2 | FC (Staphylococcus aureus [22]): 0.8 | fT>MIC [23]: 100% | RatioAUC/MIC (Staphylococcus aureus [24]): 2.1 | fold change (FC) (Staphylococcus aureus [25]): 79.7 | FC (Staphylococcus aureus [26]): 1.9 | half-life [27]: 12 h | MIC (Staphylococcus aureus [28]): 0.19 µg/mL (≈ 0.415 µM)

C[C@H]1c2cccc(O)c2C(=O)C2=C(O)[C@]3(O)C(=O)C(C(N)=O)=C(O)[C@@H](N(C)C)[C@@H]3[C@@H](O)[C@@H]21.O [DOXYCYCLINE]
Activity (Staphylococcus aureus [29]): Active | Activity (Staphylococcus aureus [30]): Active | Activity (Staphylococcus aureus [31]): Active | Activity (Staphylococcus aureus [10]): Active | Activity (Staphylococcus aureus [32]): Active | fold change (FC) (Staphylococcus aureus [33]): 0.5 | fold change (FC) (Staphylococcus aureus [34]): 0.5

CN(C)c1cc(NC(=O)CNC(C)(C)C)c(O)c2c1C[C@H]1C[C@H]3[C@H](N(C)C)C(O)=C(C(N)=O)C(=O)[C@@]3(O)C(O)=C1C2=O [TIGECYCLINE]
MIC (Staphylococcus aureus [35]): 0.125 µg/mL (≈ 0.213 µM) | Activity (Staphylococcus aureus [10]): Active | Log reduction in bacterial count (Staphylococcus aureus [10]): 2 | fT>MIC [36]: >50%

CN[C@H](CC(C)C)C(=O)N[C@H]1C(=O)N[C@@H](CC(N)=O)C(=O)N[C@H]2C(=O)N[C@H]3C(=O)N[C@H](C(=O)N[C@H](C(=O)O)c4cc(O)cc(O)c4-c4cc3ccc4O)[C@H](O)c3ccc(c(Cl)c3)Oc3cc2cc(c3O[C@@H]2O[C@H](CO)[C@@H](O)[C@H](O)[C@H]2O[C@H]2C[C@](C)(N)[C@H](O)[C@H](C)O2)Oc2ccc(cc2Cl)[C@H]1O [VANCOMYCIN]
log10 CFU/g (Staphylococcus aureus [37]): 4.8 log10 CFU/g | MIC (Staphylococcus aureus [7]): 1.5 µg/mL (≈ 1.04 µM) | Cmax [38]: 15000 ng/mL | Tmax [39]: 1 h | MIC (Staphylococcus aureus [20]): 1.5 µg/mL (≈ 1.04 µM) | half-life [40]: 6 h | MIC (Staphylococcus aureus [28]): 1.5 µg/mL (≈ 1.04 µM)

CO[C@H]1/C=C/O[C@@]2(C)Oc3c(C)c(O)c4c(O)c(c(/C=N/N5CCN(C)CC5)c(O)c4c3C2=O)NC(=O)/C(C)=C\C=C\[C@H](C)[C@H](O)[C@@H](C)[C@@H](O)[C@@H](C)[C@H](OC(C)=O)[C@@H]1C [RIFAMPIN]
Tmax [41]: 1.2 h | Cmax [42]: 2000 ng/mL
